Measured values from ChEMBL document CHEMBL4765328 (Eur J Med Chem, 2020).
The source made the active and inactive calls. The calls are words filed in the database; no cut-off is given here.

Columns and labels:
[1] = Antitumor activity mouse E0771 cells implanted in C57BL/6 mouse assessed as reduction tumor growth at 30 mg/kg, ip administered every other day relative to control; assay type: functional, EO771; parameters: scale not given: the % may be the effect or the level left
Procedure, shortened: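 Female C57BL/6 mice, seven weeks old, injected orthotopically into the mammary fat pad with 4 × 10^5 E0771 cells. Palpable tumours randomised into groups, dosed intraperitoneally every other day in DMSO vehicle, 100 µL final volume; vehicle-only controls. Caliper volume V=(D×d²)/2, tumour weight taken at end; n=5 mice/group; body weight monitored; two-way ANOVA with Bonferroni.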

Daoy = experiment: Antiproliferative activity against human Daoy cells assessed as inhibition of cell growth; assay type: functional, cell-based
Procedure, shortened: (§1)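 Compounds from 10 mM DMSO stocks; final DMSO ≤0.25%. Growth inhibition of cancer cell lines read from dose-response curves; IC50 as mean ± SEM of at least three independent experiments.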

HeLa [2] = experiment: Antiproliferative activity against human HeLa cells assessed as inhibition of cell growth; assay type: functional, cell-based
Procedure, shortened: (§2)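 Growth inhibition of cancer cell lines read from dose-response curves; IC50 as mean ± SEM of at least three independent experiments.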

HL-60 = experiment: Antiproliferative activity against human HL-60 cells assessed as inhibition of cell growth; assay type: functional, cell-based; procedure, shortened: as §2
HT-29 = experiment: Antiproliferative activity against human HT-29 cells assessed as inhibition of cell growth; assay type: functional, cell-based; procedure, shortened: as §2
SEM cells = experiment: Antiproliferative activity against human SEM cells assessed as inhibition of cell growth; assay type: functional, cell-based; procedure, shortened: as §1
Jurkat = experiment: Antiproliferative activity against human Jurkat cells assessed as inhibition of cell growth; assay type: functional, cell-based; procedure, shortened: as §1
Bos taurus [3] = species: Bos taurus; experiment: Inhibition of [3H]colchicine binding to bovine brain tubulin at 0.5 uM relative to control; assay type: tissue-based
Procedure, shortened: (§3)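 [3H]colchicine binding to purified tubulin, with tubulin at 0.5 µM and colchicine at 5 µM. Compounds tested at 5 and 0.5 µM. CA-4 was run in contemporaneous experiments for comparison.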

Bos taurus [4] = species: Bos taurus; experiment: Inhibition of [3H]colchicine binding to bovine brain tubulin at 5 uM relative to control; procedure, shortened: as §3
[5] = Inhibition of bovine brain tubulin polymerisation preincubated with compound followed by GTP addition and measured after 20 mins by turbidimetry based spectrophotometric method; assay type: tissue-based, Bos taurus
Procedure, shortened: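 Bovine brain tubulin (10 µM) in glutamate buffer, preincubated with varying compound concentrations at 30 °C, then cooled to 0 °C. GTP added to 0.4 mM final, then warmed to 30 °C in a recording spectrophotometer. Assembly followed by turbidity at 350 nm.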

HeLa [6] = experiment: Induction of apoptosis in human HeLa cells assessed as viable cells at 10 nM measured after 48 hrs by Annexin V-FITC/propidium iodide staining based flow cytometry (reference value: 97.28 %); assay type: functional; settings: read-out: Activity
HeLa [7] = experiment: Induction of mitochondrial membrane potential loss in human HeLa cells assessed as cells with polarized mitochondrial membrane at 10 nM after 24 hrs by JC-1 dye-based flow cytometric analysis (reference value: 92.0 %); assay type: functional
HeLa [8] = experiment: Induction of apoptosis in human HeLa cells assessed as necrotic cells at 10 nM measured after 48 hrs by Annexin V-FITC/propidium iodide staining based flow cytometry (reference value: […]); assay type: functional
[9] = Cytotoxicity against human PBL assessed as inhibition of cell growth; assay type: cell-based; settings: peripheral blood lymphocytes (PBL)
Procedure, shortened: (§4)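 Peripheral blood lymphocytes from healthy donors, tested either unstimulated or stimulated with PHA; DMSO ≤0.25% final. Values are mean ± SEM of three separate experiments.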

[10] = Cytotoxicity against PHA-stimulated human PBL assessed as inhibition of cell growth; assay type: cell-based; settings: PHA-stimulated peripheral blood lymphocytes (PBL); procedure, shortened: as §4
HeLa [11] = experiment: Induction of mitochondrial membrane potential loss in human HeLa cells assessed as cells with depolarized mitochondrial membrane at 10 nM after 24 hrs by JC-1 dye-based flow cytometric analysis (reference value: 7.8 %); assay type: functional
HeLa [12] = experiment: Induction of mitochondrial membrane potential loss in human HeLa cells assessed as cells with depolarized mitochondrial membrane at 10 nM after 48 hrs by JC-1 dye-based flow cytometric analysis (reference value: 7.8 %); assay type: functional
HeLa [13] = experiment: Induction of microtubule network depolymerization in human HeLa cells assessed as appearance of disorganised microtubules at 100 nM after 24 hrs by immunofluorescence staining based confocal microscopic analysis; assay type: cell-based
Procedure, shortened: (§5)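 HeLa cells treated 24 h at 10, 50 or 100 nM. They were then fixed in cold 4% formaldehyde for 15 min and stained with anti-β-tubulin for 2 h at room temperature. Alexa 488 secondary and DAPI counterstain followed; imaged by confocal microscopy at 20X.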

[14] = Cytotoxicity against normal human astrocytes assessed as inhibition of cell growth; assay type: cell-based, Astrocyte
HeLa [15] = experiment: Induction of apoptosis in human HeLa cells assessed as viable cells at 10 nM measured after 24 hrs by Annexin V-FITC/propidium iodide staining based flow cytometry (reference value: 97.28 %); assay type: functional; settings: read-out: Activity
HeLa [16] = experiment: Induction of apoptosis in human HeLa cells assessed as early apoptotic cells at 10 nM measured after 24 hrs by Annexin V-FITC/propidium iodide staining based flow cytometry (reference value: 0.96 %); assay type: functional
HeLa [17] = experiment: Induction of microtubule network depolymerization in human HeLa cells assessed as appearance of disorganised microtubules at 10 nM after 24 hrs by immunofluorescence staining based confocal microscopic analysis; assay type: cell-based; procedure, shortened: as §5
HeLa [18] = experiment: Induction of apoptosis in human HeLa cells assessed as late apoptotic cells at 10 nM measured after 24 hrs by Annexin V-FITC/propidium iodide staining based flow cytometry (reference value: 1.22 %); assay type: functional
HeLa [19] = experiment: Induction of apoptosis in human HeLa cells assessed as necrotic cells at 10 nM measured after 24 hrs by Annexin V-FITC/propidium iodide staining based flow cytometry (reference value: […]); assay type: functional
HeLa [20] = experiment: Induction of apoptosis in human HeLa cells assessed as early apoptotic cells at 10 nM measured after 48 hrs by Annexin V-FITC/propidium iodide staining based flow cytometry (reference value: 0.96 %); assay type: functional
HeLa [21] = experiment: Induction of microtubule network depolymerization in human HeLa cells assessed as appearance of disorganised microtubules at 50 nM after 24 hrs by immunofluorescence staining based confocal microscopic analysis; assay type: cell-based; procedure, shortened: as §5
HeLa [22] = experiment: Induction of apoptosis in human HeLa cells assessed as late apoptotic cells at 10 nM measured after 48 hrs by Annexin V-FITC/propidium iodide staining based flow cytometry (reference value: 1.22 %); assay type: functional
HeLa [23] = experiment: Induction of mitochondrial membrane potential loss in human HeLa cells assessed as cells with polarized mitochondrial membrane at 10 nM after 48 hrs by JC-1 dye-based flow cytometric analysis (reference value: 92.0 %); assay type: functional

| SMILES | IC50 (HeLa [2]) | IC50 (HL-60) | IC50 (HT-29) | IC50 (Jurkat) | inhibition (Bos taurus [3]) | inhibition (Bos taurus [4]) | IC50 [5] | IC50 (Daoy) | IC50 (SEM cells) | other results |
| --- | --- | --- | --- | --- | --- | --- | --- | --- | --- | --- |
| COc1ccc(/C=C\c2cc(OC)c(OC)c(OC)c2)cc1OP(=O)([O-])[O-].[Na+].[Na+] [FOSBRETABULIN DISODIUM] |  |  |  |  |  |  |  |  |  | Activity [1]: 26.5% |
| COc1cc(C(=O)c2c(N)oc3cc(Br)ccc23)cc(OC)c1OC | 4.5 nM | 5.6 nM | 5.4 nM | 2.8 nM | 56% | 92% | 570 nM | 2.5 nM | 3.5 nM |  |
| COc1cc(C(=O)c2c(N)oc3cc(OCc4ccccc4)ccc23)cc(OC)c1OC | 9670 nM | 7060 nM | 8680 nM | 4390 nM |  |  |  | > 10000 nM | 3680 nM |  |
| COc1ccc2c(N)c(C(=O)c3cc(OC)c(OC)c(OC)c3)oc2c1 | 6.2 nM | 3.5 nM | 787 nM | 3.1 nM |  |  |  | 5 nM | 3.6 nM |  |
| COc1cc(C(=O)c2c(N)oc3c(O)c(OC)ccc23)cc(OC)c1OC | 15.3 nM | 2.8 nM | 424 nM | 0.34 nM | 87% | 99% | 590 nM | 0.32 nM | 259 nM |  |
| CCOc1cccc2c(C(=O)c3cc(OC)c(OC)c(OC)c3)c(N)oc12 | 1250 nM | 428 nM | 910 nM | 390 nM |  |  |  | 1670 nM | 385 nM |  |
| COc1ccc(/C=C\c2cc(OC)c(OC)c(OC)c2)cc1O [COMBRETASTATIN A4] |  |  |  | 0.8 nM | 82% | 97% |  | 12.3 nM |  |  |
| COc1cc(C(=O)c2c(N)oc3ccccc23)cc(OC)c1OC | 413 nM | 339 nM | 591 nM | 385 nM |  |  |  | 371 nM | 250 nM |  |

Continued, in another order:

| IC50 (HeLa [2]) | IC50 (HL-60) | IC50 (HT-29) | IC50 (Jurkat) | inhibition (Bos taurus [3]) | inhibition (Bos taurus [4]) | IC50 [5] | SMILES | IC50 (Daoy) | IC50 (SEM cells) | other results |
| --- | --- | --- | --- | --- | --- | --- | --- | --- | --- | --- |
| 5220 nM | 4890 nM | 6510 nM | 2760 nM |  |  |  | COc1cc(C(=O)c2c(N)oc3cccc(OC)c23)cc(OC)c1OC | 3950 nM | 4560 nM |  |
| 591 nM | 285 nM | 3420 nM | 299 nM |  |  |  | COc1cc(C(=O)c2c(N)oc3cc(O)ccc23)cc(OC)c1OC | 428 nM | 371 nM |  |
| 56 nM | 36.2 nM | 62.9 nM | 29.2 nM |  | 73% | 500 nM | COc1ccc2oc(N)c(C(=O)c3cc(OC)c(OC)c(OC)c3)c2c1 | 36.2 nM | 38.9 nM |  |
| 635 nM | 413 nM | 790 nM | 399 nM |  |  |  | COc1cc(C(=O)c2c(N)oc3ccc(N)cc23)cc(OC)c1OC | 494 nM | 259 nM |  |
| 496 nM | 233 nM | 477 nM | 333 nM |  |  |  | COc1cc(C(=O)c2c(N)oc3c(OC)cccc23)cc(OC)c1OC | 345 nM | 285 nM |  |
| 591 nM | 413 nM | 682 nM | 299 nM |  |  |  | COc1cc(C(=O)c2c(N)oc3cc(F)ccc23)cc(OC)c1OC | 846 nM | 333 nM |  |
| 22.7 nM | 41.7 nM | 17.7 nM | 27.2 nM | 42% | 91% | 510 nM | CCCOc1ccc2c(C(=O)c3cc(OC)c(OC)c(OC)c3)c(N)oc2c1 | 4.4 nM | 29.7 nM |  |
| 2.9 nM | 3 nM | 5.6 nM | 2.7 nM | 79% | 99% | 480 nM | COc1ccc2c(C(=O)c3cc(OC)c(OC)c(OC)c3)c(N)oc2c1 | 0.3 nM | 4.1 nM |  |
| 1.1 nM | 3.5 nM | 0.6 nM | 0.33 nM | 74% | 97% | 390 nM | COc1cc(C(=O)c2c(N)oc3cc(C)ccc23)cc(OC)c1OC | 0.34 nM | 0.3 nM | viability at 0.01 µM (HeLa [6]): 26.4%; Activity (HeLa [7]): 74.9%; Activity (HeLa [8]): 27.08%; GI50 [9]: > 10000 nM; GI50 [10]: > 10000 nM; Activity (HeLa [11]): 24.8%; Activity (HeLa [12]): 42.6%; Activity (HeLa [13]): Active; GI50 [14]: > 10000 nM; viability at 0.01 µM (HeLa [15]): 74.4%; Activity (HeLa [16]): 10.95%; Activity (HeLa [17]): Active; Activity (HeLa [18]): 2.51%; Activity (HeLa [19]): 12.11%; Activity (HeLa [20]): 37.13%; Activity (HeLa [21]): Active; Activity (HeLa [22]): 9.35%; Activity (HeLa [23]): 57.3% |
